Screening results from PubChem.
This is a sample that favours compounds with a hit; in the whole collection about 4.6% have one here.
OX1R antag-1 – human HCRTR1 antagonism | CHO/OX1R cells, Fluo-8 calcium fluorescence, orexin A | inhibition, % at 5 µM | actives 0.43% (n = 330,000);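 active means inhibition above its plate's threshold, mean inhibition of all tested compounds on the plate plus 3 SD, cut at about 37% in these data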;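 further: 0% = orexin A challenge wells and 100% = SB-334867-A antagonist wells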
OX1R antag-2 – OX1R (human) antagonism | inhibition, % at 6.6 µM | actives 1.8% (n = 330,000) | O43613 | AID 485270 | OX1R-expressing cells, FRET antagonist read-out; in the data active means inhibition mostly above about 38%, no sharp cut-off; inactive means mostly below about 40%;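 further: 0% = agonist challenge alone and 100% = reference antagonist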
CHO parental Ca – counter-screen: ATP calcium response change in parental CHO cells | parental CHO-K1, ATP-induced calcium, Fluo-8 fluorescence | inhibition, % at 5.6 µM | actives 0.63% (n = 330,000) | AID 463079;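 active means inhibition above that plate's mean sample inhibition plus 3 SD, cut at about 26% in these data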;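 further: 0% = ATP-challenged DMSO wells and 100% = DMSO wells without ATP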
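Assay system – parental CHO cells · Reagent – ATP stimulus · Detection – intracellular calcium via Fluo-8 no-wash fluorescent dye · Evaluation – percent inhibition of ATP-evoked calcium rise, normalized to controls · Controls – ATP wells versus no-ATP DMSO wells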
TAAR1 agonist – human TAAR1 agonism | activation, % at 3 µM | Q96RJ0 | CHO RD-HGA16 TAAR1, Fluo-8 calcium fluorescence; vehicle wells 0%, saturating PEA agonist 100% | actives 0.99% (n = 360,000);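 active means activation above the mean activation of all test compounds in the run plus 3 SD, cut at about 38% in these data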
Target sequence (Q96RJ0 whole entry, looked up): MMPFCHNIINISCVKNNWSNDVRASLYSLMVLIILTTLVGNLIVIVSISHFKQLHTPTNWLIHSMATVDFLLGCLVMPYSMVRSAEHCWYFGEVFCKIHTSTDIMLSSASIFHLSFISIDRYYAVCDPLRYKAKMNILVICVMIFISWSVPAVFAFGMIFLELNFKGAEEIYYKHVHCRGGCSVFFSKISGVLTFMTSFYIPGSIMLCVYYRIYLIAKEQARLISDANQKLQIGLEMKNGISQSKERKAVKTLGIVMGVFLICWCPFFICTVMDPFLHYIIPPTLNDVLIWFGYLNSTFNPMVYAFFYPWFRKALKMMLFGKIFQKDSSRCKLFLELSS
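Benchmarks: low control DMSO, high control PEA (EC100); System: CHO RD-HGA16 cells carrying human TAAR1 plus Gα16; Detection: Fluo-8 fluorescence, 5 s baseline then 140 s kinetic read; Schedule: 17-24 h plating, Fluo-8 75 min 37 °C, 30 min RT; Read-out basis: % activation from peak over basal fluorescence ratio, DMSO-to-PEA scaled.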
GPR7 antag – blocks human GPR7 receptor signaling. inhibition, % at 4.4 µM. GPR7-expressing cells, fluorescence antagonist assay. actives 1.1% (n = 290,000). AID 1861; in the data active means inhibition above about 16%, passing the limit was not always enough;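 further: cells stimulated with the agonist NPW; 0% = agonist with vehicle and 100% = vehicle without agonist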
Target sequence (P48145 whole entry, looked up): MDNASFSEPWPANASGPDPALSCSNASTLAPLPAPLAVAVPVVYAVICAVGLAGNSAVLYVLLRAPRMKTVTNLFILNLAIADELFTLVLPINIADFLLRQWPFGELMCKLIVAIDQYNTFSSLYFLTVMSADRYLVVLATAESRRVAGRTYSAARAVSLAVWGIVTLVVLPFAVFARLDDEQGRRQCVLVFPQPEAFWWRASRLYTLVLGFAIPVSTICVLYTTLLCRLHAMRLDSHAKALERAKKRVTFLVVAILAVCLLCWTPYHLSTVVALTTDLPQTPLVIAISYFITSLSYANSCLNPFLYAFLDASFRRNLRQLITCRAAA
TAAR1 antagonist – antagonists of human TAAR1. actives 1.5% (n = 360,000). AID 624466. inhibition, % at 3 µM. Q96RJ0. CHO RD-HGA16 TAAR1, Fluo-8 calcium fluorescence, antagonist;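 active means inhibition above a per-plate cutoff, the mean inhibition of test compounds on that plate plus 3 SD, cut at about 49% in these data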;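 further: 0% = DMSO plus EC80 beta-PEA response and 100% = DMSO alone without agonist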
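Test system: hTAAR1-expressing CHO RD-HGA16 cells, Gα16-coupled; Probe or stimulus: EC80 β-phenethylamine stimulus; Compound dosing: single nominal final test compound concentration of 3 µM; Timing: 140 s kinetic read after compound, 140 s after agonist; Signal: Fluo-8 calcium-sensitive fluorescence; Measure: % inhibition of agonist calcium response; Controls: DMSO and EC80 PEA controls.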
TAAR1 ag confirm – confirmation of human TAAR1 agonists; shares compounds with TAAR1 agonist; CHO RD-HGA16 TAAR1, Fluo-8 calcium fluorescence; scaled: DMSO 0%, maximal phenethylamine 100%; actives 82% (n = 2,400); activation, % at 3 µM;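 active means activation above a cutoff set at the run's mean compound activation plus 3 SD, cut at about 39% in these data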
Ga16 ag counter – nonselective agonism, TAAR1 counter-screen; shares compounds with TAAR1 agonist; CHO-Ga16 parental, Fluo-8 calcium fluorescence; normalized to maximal ATP response, DMSO zero; activation, % at 3 µM; actives 50% (n = 2,400); AID 651787;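 active means activation above the run cutoff, the mean activation over all tested wells plus 3 SD, cut at about 12% in these data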;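 further: 0% = DMSO wells and 100% = maximal ATP response on the peak over basal ratio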
TAAR1 desens – human TAAR1 agonist that also desensitizes the receptor | shares compounds with TAAR1 agonist | actives 46% (n = 2,400) | AID 651951 | CHO RD-HGA16 hTAAR1, Fluo-8 calcium, beta-PEA response inhibition | inhibition, % at 3 µM;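 active means inhibition above the run cutoff, the mean inhibition of all test compounds plus 3 SD, cut at about 49% in these data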;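 further: beta-PEA stimulus applied at its EC80; loss of beta-PEA calcium signal after compound pretreatment read as receptor desensitization; 0% = DMSO with beta-PEA at EC80 and 100% = DMSO alone without agonist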
Ga16 antag count – counter-screen for TAAR1 agonists: nonselective Ga16 antagonists; CHO-Ga16 ATP-induced calcium, Fluo-8 fluorescence; actives 39% (n = 2,400); inhibition, % at 3 µM; shares compounds with TAAR1 agonist;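 active means inhibition above the plate's mean compound inhibition plus 3 SD, computed per plate, cut at about 22% in these data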;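 further: 0% = EC80 ATP with DMSO and 100% = DMSO wells without ATP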
Numbers without * were called inactive; . = not tested or not shown.

SMILES	OX1R antag-1	OX1R antag-2	CHO parental Ca	TAAR1 agonist	GPR7 antag	TAAR1 antagonist	TAAR1 ag confirm	Ga16 ag counter	TAAR1 desens	Ga16 antag count
O=C(NCc1ccccc1)c1cccc2c(-c3cccnc3)coc12	.	.	.	9	.	25	.	.	.	.
O=C(Nc1cccnc1)OCc1ccccc1	-5	-2	6	7	-10	-11	.	.	.	.
COc1ccc(NC(=O)N2CCc3ccccc3C2)cc1OC	-10	4	-1	59*	-16	-14	66*	3	12	1
COc1ccccc1CCn1cnc(-c2ccc(Br)cc2)c1C(C)C	.	.	.	45*	.	36	68*	9	53*	37*
Cc1cc(C)c(OCCCCNCc2ccccc2)c(Cl)c1	-8	2	-7	48*	0	-8	48*	22*	23	24*
O=C1NC[C@H](CCCCN2C[C@H](Cc3ccccc3)N(CC3CCCCC3)C(=O)C2=O)N(CCc2ccccc2)C1=O	.	.	.	0	.	-6	.	.	.	.
O=c1cc(N/N=C/c2ccccc2)[nH]c(=O)[nH]1	-10	8	-8	58*	.	31	84*	15*	90*	7
COc1ccc(C(=O)NCc2cc(C)nc3ccccc23)cc1OC	0	33	-11	0	-2	-20	.	.	.	.
O=C(Cn1cnc2ccccc21)N/N=C/c1cccs1	-15	2	-12	.	-3	.	.	11	.	0
CCCn1c(=O)c(C(=O)NNC(=O)c2ccccc2Cl)c(O)c2ccccc21	-7	22	-10	112*	-2	55*	72*	65*	36	26*
O=C1C=C(N(CCO)Cc2ccccc2)c2ccccc2C1=O	.	.	.	.	-8	.	.	.	.	.
O=C1c2ccccc2S(=O)(=O)c2cc(C(=O)N3CCN(c4ncccn4)CC3)ccc21	-7	27	4	10	.	13	.	.	.	.
CC(=O)Oc1ccc(C(=O)Nc2cccc(-c3nnc(-c4ccco4)o3)c2)cc1	-18	10	-8	18	1	35	.	.	.	.
C[C@H](O)[C@@H]1C(=O)N2CCc3c([nH]c4ccccc34)[C@@H]2C[C@@H]1N(C)Cc1ccc2c(c1)OCO2	.	.	.	2	.	23	.	.	.	.
CCCNCc1cc(Br)ccc1OCC(=O)NCCc1ccccc1	-20	15	-9	6	12	11	.	.	.	.
CC(C)Nc1ncnc2c1ncn2[C@H]1CN(C2CCCC2)C[C@@H](CO)O1	.	.	.	0	.	-10	.	.	.	.
O=C(/C=C/C(=O)N1CCc2ccccc2C1)N1CCc2ccccc2C1	-30	5	-12	82*	3	47	87*	3	58*	8
CC(C)CC(N)c1csc(Nc2ccc(C(F)(F)F)cn2)n1 (stereo not drawn)	.	.	.	58*	.	25	54*	22*	31	26*
CCCOC1CCCN(C(=O)c2cc(Cl)c(Cl)cc2C(=O)O)C1 (stereo not drawn)	-9	17	-8	65*	-13	24	82*	4	51*	15
Cc1nn(CC(=O)NCCc2cccs2)c(=O)c2cc3ccccc3n12	-34	11	-20	48*	-5	-5	38*	-1	1	5
COc1ccc(S(=O)(=O)n2nc(OC(=O)c3cccs3)cc2N)cc1	-12	44	-2	53*	-1	-6	20	5	6	14
COc1ccccc1/C=C1\SC(=S)N(CCC(=O)Nc2cccc(O)c2)C1=O	-9	0	-5	63*	0	81*	71*	33*	67*	40*
CCCC[C@H](CN(N=O)[C@@H](Cc1ccccc1)CN(C)N=O)N(CCc1ccccc1)N=O	-33	16	-17	57*	11	24	64*	0	23	14
Cc1cccc(-c2cc(C(=O)Nc3ccncc3)c3ccccc3n2)c1	.	.	.	-1	-16	-15	.	.	.	.
O=C(O)COCC(=O)NCc1csc2ccccc12	-4	1	-11	51*	-7	-40	55*	0	26	6
SMILES	OX1R antag-1	OX1R antag-2	CHO parental Ca	TAAR1 agonist	GPR7 antag	TAAR1 antagonist	TAAR1 ag confirm	Ga16 ag counter	TAAR1 desens	Ga16 antag count
COC(=O)c1cc(-c2ccccc2)n(CCN)c1C	-26	19	-13	46*	.	29	51*	0	26	-1
CN(C)c1cc(Nc2ccc(O)cc2)c([N+](=O)[O-])c2nonc12	-24	43	-12	0	-22	-2	.	.	.	.
OC[C@H]1O[C@@H](c2nc(-c3cccc4ccccc34)no2)[C@H](O)[C@@H]1O	.	.	.	0	.	-3	.	.	.	.
O=C(O)/C=C/C(=O)NCCc1ccc(Cl)cc1	-4	5	-9	76*	-11	44	97*	7	67*	-4
Cc1ccc(N=Nc2ccc(O)c3ncccc23)cc1	44	21	59*	63*	-17	82*	5	4	48	51*
CCOC(=O)N1CCN(CC(O)COc2ccccc2C(C)C)CC1 (stereo not drawn)	-24	11	-27	7	-9	8	.	.	.	.
Cc1cc(NS(=O)(=O)c2ccccc2)c(C)c(Cl)c1O	-4	6	-6	55*	.	8	67*	26*	39	19
C[C@H](CO)N1C[C@H](C)[C@@H](CN(C)C(=O)Nc2ccc(N3CCN(C)CC3)cc2)OCc2cn(nn2)CCCC1=O	.	.	.	1	.	3	.	.	.	.
CC(C)C(=O)Nc1ccc(NC(=O)c2cc3ccccc3o2)cc1	-24	12	-6	54*	-7	14	45*	21*	49*	28*
